In ChEMBL document CHEMBL1123065, “Sleep-inducing N-alkyl-5-[m-(trifluoromethyl)phenyl]-5-hydroxy-2-pyrrolidinones and N-alkyl-3-(trifluoromethyl)cinnamamides” (J Med Chem, 1985):
Active and inactive are the calls of the source. No cut-off for these calls is given here.

Key:
[1] = system: Mus musculus; assay: Effective dose against Mice ataxia, ip administration; format: functional
Method in brief: (§1)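 Mouse behaviour after ip dosing assessed by a modification of the method of ref 7; ataxia, docility and loss of righting reflex scored, 10 mice per dose, ED50 in mg/kg ip.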

[2] = Lethal dose was obtained by 2-h post administration (ip), using four male Royal Hart Wistar rats; format: toxicity, organism-based; conditions: rat, in vivo
Method in brief: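 Male Royal Hart Wistar rats, 136-160 g, housed in pairs in wire cages, given compound ip; deaths read 2 h after dosing, four rats per compound; LD50 estimated by probit analysis.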

[3] = system: Mus musculus; assay: Effective dose against loss of righting reflex in mice (10 mice per dose, ip); format: functional; method in brief: as §1
[4] = system: Mus musculus; assay: Anticonvulsant activity against N-sulfamoylhexahydrozepine (10 mice were used per dose, ip); format: functional
Method in brief: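 Mice given compound ip, 10 per dose, then challenged with N-sulfamoylhexahydroazepine by methods of ref 9; ED50 (mg/kg ip) for protection determined.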

[5] = system: Mus musculus; assay: Ability to reinduce anesthesia (70 mg/kg, iv) following recovery of loss of righting reflex obtained with hexobarbital.; format: functional
[6] = system: Mus musculus; assay: Ability to produce neurological deficit in the rotarod test (10 mice were used per dose, ip); format: functional
Method in brief: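 Rotarod method of ref 10, intraperitoneal dosing, 10 mice per dose; neurological deficit scored and ND50 (mg/kg ip) derived.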

[7] = Ratio of the oral dose of the test compound relative to that of methaqualone (15 mg/kg, po) to induce sleep in Cebus monkey;NA is Not Active.; format: functional, organism-based
Method in brief: (§2)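 Cebus monkeys restrained in chairs within sound-attenuated cubicles; dosing per os at 5:00 p.m., five channels recorded, EEG over 13.5 h, Monday–Thursday, visually scored. Each animal its own control versus last 15 control nights (intragastric carboxymethylcellulose placebo). Value is oral dose of test substance relative to methaqualone 15 mg/kg po inducing sleep in the same monkey; NA = no sleep at any dose.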

[8] = system: Mus musculus; assay: Effective dose against Mice docility, ip administration; format: functional; method in brief: as §1
[9] = system: Monkey; assay: Ratio of the oral dose of the test compound relative to that of methaqualone (15 mg/kg, po) to induce sleep in Cebus monkey; format: functional; method in brief: as §2
[10] = system: Mus musculus; assay: Effective dose against loss of righting reflex in mice;10 mice per dose(ip); format: functional; method in brief: as §1
[11] = Ratio of the oral dose of the test compound relative to that of methaqualone (15 mg/kg, po) to induce sleep in Cebus monkey; NA is Not Active.; format: functional, organism-based; method in brief: as §2

Row | Compound | ED50 [1] [mg/kg] | LD50 at 2 h [2] [mg/kg] | ED50 [3] [mg/kg] | ED50 [4] [mg/kg] | RD50 [5] [mg/kg] | ND50 [6] [mg/kg] | Ratio [7] | ED50 [8] [mg/kg] | Sleep ratio [9] | ND50 [10] [mg/kg] | Ratio [11]
1 | CCCCN1C(=O)CCC1(O)c1cccc(C(F)(F)F)c1 (stereo unspecified) | > 200 | > 400 | > 200 | 183 | 150 | >200 | inactive | > 200 | – | – | –
2 | CC(C)NC(=O)CCC(=O)c1cccc(C(F)(F)F)c1 | > 200 | > 400 | > 200 | > 150 | 126.9 | >150 | – | > 200 | – | – | –
3 | CN1C(=O)CCC1(O)c1ccccc1 (stereo unspecified) | > 200 | 300 | > 200 | 138 | 150 | >200 | – | > 200 | – | – | –
4 | CNC(=O)/C=C/c1cccc(C(F)(F)F)c1 | 120 | 275 | 200 | 84.1 | 76.3 | 149 | – | 92.9 | 0.5 | – | –
5 | O=C(/C=C/c1ccccc1)NCCO [IDROCILAMIDE] | 183 | > 400 | > 200 | 117 | 75 | >200 | – | 183 | – | – | –
6 | O=C(/C=C/c1cccc(C(F)(F)F)c1)NCCO | 117 | 400 | 186 | 100 | 66.7 | 115.8 | – | 78.6 | – | – | –
7 | CN1C(=O)CCC1(O)c1cccc(C(F)(F)F)c1 (stereo unspecified) | 129 | 367 | 133 | 51.6 | 45.1 | 106.5 | – | 93.8 | 1 | – | –
8 | CC(C)CNC(=O)CCC(=O)c1cccc(C(F)(F)F)c1 | > 200 | 162 | > 200 | > 200 | >200 | >200 | – | > 200 | – | – | –
9 | CN1CCN(C(=O)/C=C/c2cccc(C(F)(F)F)c2)CC1 | > 100 | 300 | > 100 | > 75 | >75 | >75 | – | > 100 | – | – | –
10 | NC(=O)/C=C/c1cccc(C(F)(F)F)c1 | 42.9 | 260 | 54.5 | 49.5 | 17.2 | 46.9 | inactive | 37.5 | – | – | –
11 | CN1C(=O)CCC1(O)c1ccc(C(F)(F)F)cc1 (stereo unspecified) | > 200 | > 400 | > 200 | 132 | >200 | 140.5 | – | > 200 | – | – | –
12 | O=C1CCC(O)(c2cccc(C(F)(F)F)c2)N1 (stereo unspecified) | > 200 | > 400 | > 200 | > 200 | 150 | >200 | – | > 200 | 0.1 | – | –
13 | CNC(=O)/C=C(\C)c1cccc(C(F)(F)F)c1 | 87.5 | > 400 | > 100 | > 75 | 56.3 | >75 | – | 87.5 | – | – | –
14 | CN(C)C(=O)CCC(=O)c1cccc(C(F)(F)F)c1 | > 50 | 300 | > 50 | > 37.5 | 127.6 | >37.5 | – | > 50 | – | – | –
15 | CN(C)C(=O)/C=C/c1cccc(C(F)(F)F)c1 | > 75 | 300 | – | – | >75 | – | – | – | – | >75 | –
16 | Cc1ccccc1-n1c(C)nc2ccccc2c1=O [METHAQUALONE] | 34.4 | 565 | 39.8 | 31.5 | 21.9 | 31.5 | – | 35.6 | 1 | – | –
17 | CCN1C(=O)CCC1(O)c1cccc(C(F)(F)F)c1 (stereo unspecified) | > 100 | > 400 | > 100 | > 75 | 68.8 | >75 | – | > 100 | – | – | inactive
18 | O=C(CCC(=O)c1cccc(C(F)(F)F)c1)NC1CCCCC1 | > 200 | > 400 | > 200 | > 200 | >200 | >200 | – | > 200 | – | – | –
19 | CCNC(=O)/C=C/c1cccc(C(F)(F)F)c1 | 90 | 333 | – | – | >75 | – | – | – | – | >75 | –
20 | Cc1cccc(C2(O)CCC(=O)N2C)c1 (stereo unspecified) | 93 | 300 | 138 | 60.9 | 49.5 | 111.5 | – | 81.5 | – | – | inactive
21 | CN1CCN(C(=O)CCC(=O)c2cccc(C(F)(F)F)c2)CC1 | > 50 | > 400 | > 50 | > 37.5 | >37.5 | >37.5 | – | > 50 | – | – | –
22 | CCC(O)CNC(=O)/C=C/c1cccc(C(F)(F)F)c1 (stereo unspecified) | 90 | 333 | 92.9 | 64.4 | 68.8 | 57.9 | inactive | 87.5 | – | – | –
23 | CN1C(=O)CCC1(O)c1cccc(Cl)c1 (stereo unspecified) | 186 | > 400 | > 200 | > 150 | >150 | >150 | – | 158 | – | – | –
24 | CCC(C)NC(=O)CCC(=O)c1cccc(C(F)(F)F)c1 (stereo unspecified) | > 200 | 300 | > 200 | > 200 | >50 | >150 | – | > 200 | – | – | –
25 | CNC(=O)/C(C)=C/c1cccc(C(F)(F)F)c1 | 75 | 300 | > 100 | 68.8 | 24.7 | >75 | – | 75 | 0.3 | – | –
26 | CCCN1C(=O)CCC1(O)c1cccc(C(F)(F)F)c1 (stereo unspecified) | > 200 | > 400 | 200 | 150 | 131.9 | >200 | – | > 200 | – | – | –
